Experimental data reported in article PMC2114648 (The Journal of Cell Biology, 1987).
Values joined by “and” are separate entries in the source; they are usually repeats but may differ in a detail not shown here. Equal entries are not always repeated. Where two headings read alike, the source gives them in different places.

How the values were obtained:
[1] = molecular target: T1, EGF receptor on MDCK cells (Canis lupus familiaris, UniProt A0A8I3RYJ5); type: binding, canine; settings: for EGF bound, % of the total tracer added: 4 C, 50,000 cpm [125I]EGF
Outline: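 Confluent MDCK filter monolayers (1.8–2.0×10^6 cells/well) washed three times with cold PBS. Hepes buffer (50 mM Hepes, 1% BSA, pH 7.4) added both sides. 50,000 cpm [125I]EGF (194 µCi/µg) plus unlabeled EGF 1–200 ng/ml applied to apical or basal side. Incubated 6 h at 4°C, then washed. Filters excised and gamma-counted. Scatchard analysis.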

[2] = molecular target: T1, EGF receptor on MDCK cells; type: cell-based, canine
Outline: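 MDCK monolayers on 0.45-µm nitrocellulose filter chambers, used 5–7 d after plating. Hepes buffer pH 7.4. 50,000 cpm (0.137 ng) chloramine-T-iodinated EGF plus 50,000 cpm [14C]inulin leakage marker added apically or basally. Opposite side sampled every 30 min with buffer replacement. Cumulative counts expressed as % of tracer added. Antibody 1:100 preincubated basally 60 min at 37°C, sampled over 4.5 h. Triplicate wells.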

MDCK cells = type: in vitro ADME, canine
Outline: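 MDCK monolayers on nitrocellulose Millicell filters, 5–7 d after plating (1.8–2.0×10^6 cells/well at confluence). Both sides washed with PBS pH 7.4. Chloramine-T-iodinated EGF tracer added to one side at 4°C, then held at 4, 15 or 37°C, with [14C]inulin (50,000 cpm) as leak marker. In a second format, tracer was bound basally 2.5 h at 4°C, washed, and moved to 37°C. Triplicate wells, mean ± SD.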

[3] = Diffusion across nitrocellulose filter of empty chambers; type: in vitro ADME; settings: empty chamber, nitrocellulose filter without cells; 2 h; ~50,000 cpm tracer
[4] = system: insulin receptors on MDCK cells; assay: [125I]insulin binding to basal or apical surface of MDCK cells; set-up: species or system canine; settings: Hepes buffer, 15 C

| Substance | EGF bound, % of the total tracer added ([1]; apical surface of MDCK cells) | EGF bound, % of the total tracer added ([1]; basal surface of MDCK cells, binding maximal within 4 h) | Concentration of cold EGF that inhibited binding by 50% ([1]; basal surface of MDCK cells, 6 h at 4 C, competition with [125I]EGF) | Effect of unlabeled EGF on transport of tracer EGF, basal-to-apical ([2]; 0.85 nM (5 ng/ml) unlabeled EGF) | Effect of unlabeled EGF on transcytosis of labeled EGF, apical-to-basal ([2]; 110 nM cold EGF) | Effect of unlabeled EGF on transcytosis of labeled EGF, basal-to-apical ([2]; 110 nM unlabeled EGF) | Transport of EGF basal-to-apical at 4 C (in words) (MDCK cells; 4 C versus 37 C, mean of triplicate wells) | Transport of EGF basal-to-apical at 15 C (in words) (MDCK cells; 15 C versus 37 C, mean of triplicate wells) | Transport in the apical-to-basal direction (in words) (MDCK cells; MDCK monolayer) | Time to appearance of EGF at the apical surface after warming (MDCK cells; pre-bound tracer on basal surface, warmed from 4 C to 37 C) | Diffusion across the membrane, % of the total added [3] | Binding of insulin [4] | Transport in either direction (in words) (MDCK cells; MDCK monolayer, basal-to-apical and apical-to-basal) |
| --- | --- | --- | --- | --- | --- | --- | --- | --- | --- | --- | --- | --- | --- |
| epidermal growth factor [EGF] | < 1% and 0.8% | 6.5% and ~ 6% | 5 ng/mL | substantial de- crease | no effect | completely inhibited | even further decreased | markedly decreased | No transport | ≤ 15 min | 22% | – | – |
| insulin | – | – | – | – | – | – | – | – | – | – | – | failed to detect binding | not observed |
